Experimental data reported in article PMC3457786 (Journal of chromatography. B, Analytical technologies in …, 2012).
Entries after “also recorded” stand apart in the source; their conditions may differ. Where two headings read alike, the source gives them in different places. One block for each molecule: values may come before it.

Assays:
[1] = tested on: lung cancer xenografts; details: mice, oral route; ref (35); cited from earlier work
[2] = Cytotoxicity assay; assay type: cell-based; details: human
[3] = tested on: Caco-2 monolayers; test: Drug transport; assay type: in vitro ADME, human; details: for Papp (× 10^−5) (cm/s) AP-to-BL / Papp (× 10^−5) (cm/s) BL-to-AP: 37°C, 30-120 min, mean ± SD (n=3)
[4] = tested on: labile iron pool (LIP) in THP-1 cells; test: Calcein-based iron chelation assay; assay type: cell-based, human; details: iron-loaded THP-1 cells, 10 µM chelator, SIH as positive control
How it was run: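 THP-1 cells were loaded with ferric sulfate at 25 µM for 1 h (figure legend: iron(II) sulfate at 10 µM for 3 h, 37°C). They then took calcein-AM at 0.2 µM for 10 min at 37°C, were washed and resuspended in PBS. Chelator (10 µM) or SIH (30 µM) was added. Fluorescence (ex 465/em 510 nm) was read immediately in repeated 2-min cycles at 37°C, expressed as (F−Fi)/Fi, with Fi = fluorescence at time 0.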

[5] = Stability and isomer conversion of chelator solutions by HPLC; assay type: physicochemical; details: resolved by HPLC
How it was run: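 Solutions diluted in HBSS from 100 mM DMSO stocks, sonicated and warmed to 37°C. Stored at 4°C for one week with freeze-thaw, or 4 h at room temperature or 40°C. 50 µM solutions with a 10 µM thiosemicarbazone internal standard injected fresh and after 24 h at 4°C. Reversed-phase F5 column, 40°C, 1 mL/min, 2 mM ammonium acetate/10 mM EDTA–acetonitrile 50:50, pH 5.8, UV 318 nm.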

[6] = tested on: HIV-1; details: ref [14], cited from earlier work
[7] = tested on: Caco-2 monolayers; test: Lucifer yellow; assay type: in vitro ADME, human; details: either direction, at the ends of the experiments
[8] = tested on: Caco-2 cells; test: Cytotoxicity assay; assay type: cell-based; details: concentrations up to 500 µM, 24 h
[9] = tested on: Caco-2 cells; details: Caco-2 cells in vitro; ref [34]; cited from earlier work
[10] = ref [30]; cited from earlier work
[11] = 100 µM chelator, Caco-2 monolayers
[12] = 300 µM chelator, Caco-2 monolayers

Molecule: CN(C)C(=S)NN=C(c1ccccc1)c1ccccn1 [Bp44mT, 2-benzoylpyridine-4,4-dimethyl-3-thiosemicarbazone]
Efficacy against lung cancer xenografts [1]: marked efficacy

Molecule: NC(=S)NN=C(c1ccccc1)c1ccccn1 [BpT, 2-benzoylpyridine thiosemicarbazone]
viability at 24 h, 500 µM [2]: ~70%

Molecule: CCNC(=S)NN=C(c1ccccc1)c1ccccn1 [Bp4eT, 2-benzoylpyridine 4-ethyl-3-thiosemicarbazone]
Rnet, ratio of Papp (BL-to-AP) to Papp (AP-to-BL) ([3]; 100 µM chelator): 1.10 | Papp (× 10^−5) (cm/s) AP-to-BL [3, 11]: 0.809 ± 0.119 × 10^−5 cm/s | Papp (× 10^−5) (cm/s) BL-to-AP [3, 11]: 0.889 ± 0.196 × 10^−5 cm/s | Rnet, ratio of Papp (BL-to-AP) to Papp (AP-to-BL) ([3]; 300 µM chelator): 0.89 | Papp (× 10^−5) (cm/s) AP-to-BL [3, 12]: 1.819 ± 0.302 × 10^−5 cm/s | Papp (× 10^−5) (cm/s) BL-to-AP [3, 12]: 1.627 ± 0.107 × 10^−5 cm/s | Intracellular iron chelation (calcein de-quenching) [4]: slightly more effective intracellular iron chelators than SIH | E/Z isomer formation in aqueous solution [5]: formed inter-convertible Z and E isomers | IC50, inhibition of HIV-1 replication [6, 15]: nanomolar concentrations

LY recovered from the receiver chambers [7]: Less than 2%
Molecule: lucifer yellow [LY]

Molecule: C=CCNC(=S)NN=C(c1ccccc1)c1ccccn1 [Bp4aT, 2-benzoylpyridine 4-allyl-3-thiosemicarbazone]
Rnet, ratio of Papp (BL-to-AP) to Papp (AP-to-BL) ([3]; 100 µM chelator): 0.77 | Papp (× 10^−5) (cm/s) AP-to-BL [3, 11]: 1.670 ± 0.016 × 10^−5 cm/s | Papp (× 10^−5) (cm/s) BL-to-AP [3, 11]: 1.292 ± 0.282 × 10^−5 cm/s | Rnet, ratio of Papp (BL-to-AP) to Papp (AP-to-BL) ([3]; 300 µM chelator): 0.92 | Papp (× 10^−5) (cm/s) AP-to-BL [3, 12]: 2.756 ± 0.261 × 10^−5 cm/s | Papp (× 10^−5) (cm/s) BL-to-AP [3, 12]: 2.534 ± 0.454 × 10^−5 cm/s | Transport of Bp4aT faster than that of Bp4eT ([3]; relative to Bp4eT, Caco-2 monolayers): approximately 1.5 fold | Effect on Caco-2 cell growth / cytotoxicity [8]: little effect; also recorded: no apparent cytotoxicity | Intracellular iron chelation (calcein de-quenching) [4]: slightly more effective intracellular iron chelators than SIH; also recorded: greater chelation efficacy than Bp4eT | E/Z isomer formation in aqueous solution [5]: formed inter-convertible Z and E isomers | IC50, inhibition of HIV-1 replication [6, 15]: nanomolar concentrations

Molecule: O=C(O)c1ccc(-n2nc(-c3ccccc3O)nc2-c2ccccc2O)cc1 [ICL670, 4-[3,5-bis-(hydroxyphenyl)-1,2,4-triazol-1-yl]-benzoic acid, reference compound]
IC50, inhibition of HIV-1 replication [6, 15]: high micromolar concentrations | IC50, inhibition of HIV-1 replication [6]: high micromolar range | Papp value [9]: 1.66 ± 0.13 × 10^−5 cm/s

Molecule: CC(=O)N(O)CCCCCNC(=O)CCC(=O)N(O)CCCCCNC(=O)CCC(=O)N(O)CCCCCN [DFO, desferrioxamine]
Absorption through the gastrointestinal tract [10]: very poor absorption
